One test relates to HEp-2. The test can be described thus: Cytotoxicity against human Hep2 cells after 72 hrs by sulforhodamine B assay. The class given is functional, cell-based. As to conditions: HEp-2, 72 h. The method in brief: (§1)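 Cells kept in RPMI 1640 with 10% FBS at 37 °C, 5% CO2, humidified. Log-phase cells treated in triplicate at 0.16–20.0 µg/mL for 72 h. Cell density read by sulforhodamine B. Value is the dose giving 50% inhibition of control growth (ED50). Ellipticine served as positive control.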

The test system of the next test is KB. Kind of test: Cytotoxicity against human KB cells after 72 hrs by sulforhodamine B assay. The class given is functional, cell-based. The method in brief: as §1
In test [1] the test system is HeLa. Kind of test: Cytotoxicity against human HeLa cells after 72 hrs by sulforhodamine B assay. The class given is functional, cell-based. The method in brief:
as §1

Test [2] concerns HeLa. Kind of test: Cell cycle arrest in human HeLa cells assessed as accumulation at G1 phase at 10 times IC50 after 48 hrs by flow cytometry. The class given is functional. The procedure, abridged:
(§2)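 HeLa cells in log phase exposed 48 h to compound in DMSO at ten times its cytotoxicity IC50. Fixed in cold 70% (v/v) EtOH, then stained 12 h at 4 °C with Triton X-100, trisodium citrate and RNase A, and filtered through nylon mesh. DNA content measured by flow cytometry gives the percentage of cells in G1, S and G2.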

Test [3] relates to HeLa. Kind of test: Cell cycle arrest in human HeLa cells assessed as accumulation at S phase at 10 times IC50 after 48 hrs by flow cytometry. The class given is functional. The procedure, abridged: as §2
For test [4], the system named is HeLa. Kind of test: Cell cycle arrest in human HeLa cells assessed as accumulation at G2 phase at 10 times IC50 after 48 hrs by flow cytometry. The class given is functional. The method in brief: as §2

Converted amounts (≈) assume the structure as drawn.

The values below come from ChEMBL document CHEMBL1151837, “Structural reassignment, absolute configuration, and conformation of hypurticin, a highly flexible polyacyloxy-6-heptenyl-5,6-dihydro-2H-pyran-2-one” (J Nat Prod, 2009).

On to `Cc1c2ccncc2c(C)c2c1[nH]c1ccccc12` [ELLIPTECINE], for which the IC50 in the test on HEp-2, in the test on KB and with HeLa [1] was 0.4 µg/mL (≈ 1.62 µM) throughout.
As to `CC(=O)O[C@H](/C=C\[C@H]1CC=CC(=O)O1)C[C@@H](OC(C)=O)[C@H](C)OC(C)=O` [HYPTOLIDE], the figures for the Activity with HeLa [2], in the test on HeLa [3] and with HeLa [4] were 34%, 57% and 7%, respectively. For the same molecule, the half-maximal inhibitory concentration (IC50) came out at 6.2 µg/mL (≈ 16.8 µM) in the test on HEp-2, 3.6 µg/mL (≈ 9.77 µM) with KB and 2.8 µg/mL (≈ 7.6 µM) in the test on HeLa [1].
For `CC(=O)O[C@H]([C@@H](OC(C)=O)[C@H](/C=C\[C@H]1CC=CC(=O)O1)OC(C)=O)[C@H](C)OC(C)=O` [SPICIGEROIDE], the Activity amounted to 40% in the test on HeLa [2], 34% with HeLa [3] and 23% in the test on HeLa [4]. In addition, the IC50 in the test on HEp-2 was determined as 9.4 µg/mL (≈ 22 µM); in the test on KB it was 5.4 µg/mL (≈ 12.7 µM); with HeLa [1], 15.9 µg/mL (≈ 37.3 µM).
